bIAP inh = bovine intestinal alkaline phosphatase inhibitors, primary screen, selectivity assay for TNAP inhibitor project, biochemical, bovine IAP, CDP-star luminescence; alkaline phosphatase, intestinal [Bos taurus]; purified bovine IAP, 30 min; inhibition, % at 20 µM; 190,000 tested, under 10 active;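 active = over 50% inhibition of intestinal alkaline phosphatase at 20 µM in the single-dose screen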
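Assay system: bovine IAP enzyme; medium: DEA buffer 100 mM, pH 9.8, with MgCl2 1.0 mM, ZnCl2 0.02 mM; doses: 20 µM single dose; incubation: enzyme reaction for 30 min at room temperature; detection: CDP-star luminescence signal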
bIAP activator = bovine intestinal alkaline phosphatase activators, primary screen, biochemical, bovine IAP, CDP-star luminescence | alkaline phosphatase, intestinal [Bos taurus] | purified bovine IAP, 30 min; active compounds read high; fold of DMSO-control signal, blank-subtracted | activation factor at 20 µM | 200,000 tested, 0.17% active;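 active = activation factor of 2 or more at 20 µM, a signal rise over negative controls twice the positive control's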
hIAP activ = human IAP activators, primary screen, biochemical, luminescence, uHTS | activation factor at 10 µM | AID 2524, 2010 | purified human IAP, CDP-Star luminescence, 30 min; active compounds read high; 1 = vehicle-only enzyme, 0 = enzyme-free background | 330,000 tested, 0.16% active;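 active = activation factor of the enzyme at least 2-fold when tested at 20 µM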
Target sequence (P09923 whole entry, looked up): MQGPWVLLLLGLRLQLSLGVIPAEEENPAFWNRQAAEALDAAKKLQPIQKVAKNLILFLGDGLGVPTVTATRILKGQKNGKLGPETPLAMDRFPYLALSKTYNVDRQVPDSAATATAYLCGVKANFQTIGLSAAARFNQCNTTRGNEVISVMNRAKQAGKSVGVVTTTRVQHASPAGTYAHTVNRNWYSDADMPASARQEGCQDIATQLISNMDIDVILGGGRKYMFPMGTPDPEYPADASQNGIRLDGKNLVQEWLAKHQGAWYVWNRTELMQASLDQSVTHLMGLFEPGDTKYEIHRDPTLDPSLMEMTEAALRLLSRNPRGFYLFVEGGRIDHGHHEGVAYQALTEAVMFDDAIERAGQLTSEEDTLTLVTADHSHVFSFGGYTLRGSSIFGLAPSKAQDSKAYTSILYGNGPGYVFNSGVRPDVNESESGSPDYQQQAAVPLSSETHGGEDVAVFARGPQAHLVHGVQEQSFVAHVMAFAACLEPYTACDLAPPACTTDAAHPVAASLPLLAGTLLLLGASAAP
mIAP inh = inhibitors of mouse IAP, primary screen, biochemical, luminescence, uHTS. 330,000 tested, 0.2% active. intestinal alkaline phosphatase [Mus musculus]. AID 2806, 2010. purified mouse IAP, CDP-Star luminescence, 30 min. inhibition, % at 10 µM;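 active = inhibition of at least 40% at 10 µM in the primary screen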;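 also: plate controls were DMSO with enzyme for no effect and no enzyme wells for full effect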
hIAP inh = human IAP inhibitors, primary screen, biochemical, luminescence, uHTS | 330,000 tested, 0.12% active | purified IAP, CDP-Star luminescence, 30 min | inhibition, % at 10 µM | AID 2544, 2010;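 active = inhibition reaching a set limit with compound at 10 µM in the primary screen, cut at about 35% in these data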;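 also: plate controls were DMSO wells with enzyme for no effect and no-enzyme buffer wells for full effect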
mIAP activ = activators of mouse IAP, primary screen, biochemical, luminescence, uHTS; intestinal alkaline phosphatase [Mus musculus]; AID 2805, 2010; 330,000 tested, 0.24% active; activation factor at 10 µM; muIAP, CDP-Star luminescence, 30 min; active compounds read high; 1 = vehicle-only enzyme signal, 0 = enzyme-free wells;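 active = activation factor of at least 2 at 20 µM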
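System: mouse IAP enzyme. Reagent: CDP-Star chemiluminescent phosphatase substrate. Benchmarks: DMSO wells, no-enzyme wells. Times: 30 min enzyme-substrate-compound incubation at room temperature. Detection: luminescence from enzymatic CDP-Star hydrolysis. Doses: test compounds delivered from DMSO solution.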
Starred values were filed as active, the others as inactive; i = inactive; x = no result shown. Most compounds without a hit are left out; they make up all but 0.72% or so of the library.

SMILES | bIAP inh | bIAP activator | hIAP activ | mIAP inh | hIAP inh | mIAP activ
Cc1ccc(S(=O)(=O)N(C)C)cc1NC(=S)NC1CCCC(C)C1C (centres undefined) | 0 | 1 | 1.1 | -184 | -12 | 2.8*
O=C(NCCCN1CCOCC1)c1ccc2c(c1)N(Cc1ccccc1)C(=O)c1ccccc1S2 | x | x | 1.1 | -5 | -7 | 1.1
O=C(O)c1ccc(CS(=O)c2cccc(C(F)(F)F)c2)o1 (centres undefined) | -224 | 3.2* | 0.73 | 0 | 26 | 1
O=C(Cn1cc([N+](=O)[O-])ccc1=O)N1CCc2ccccc21 | x | x | 0.96 | -1 | 4 | 1
COc1ccc(C(=O)N2CCN(C(=O)CC(C)C)CC2)cc1OC | 0 | 1 | 1.1 | 4 | -8 | 0.96
COc1ccc(C2CC(c3ccccc3Br)=NN2c2ccc(S(N)(=O)=O)cc2)cc1 (centres undefined) | x | x | x | -17 | x | 1.2
CCc1nn(CC(=O)NC2CCN(Cc3ccccc3)CC2)c(=O)c2cc3cc(F)ccc3n12 | x | x | 0.88 | -1 | 12 | 1
CC(=O)Nc1ccc(C2=NN(c3ccccc3)C(c3cccs3)C2)cc1 (centres undefined) | -29 | 1.3 | 1.2 | -131 | -16 | 2.3*
CSCCC(NS(=O)(=O)c1cccc(C(F)(F)F)c1)C(=O)N(C)CCOc1ccc(Cl)cc1 (centres undefined) | x | x | 1.1 | 12 | -6 | 0.88
CCc1ccc(NC(=S)NC2CC3CCCC(C2)N3Cc2cccs2)cc1 (centres undefined) | -56 | 1.6 | 1.5 | -470 | -50 | 5.7*
COc1cccc(C(=O)Nc2cccc3ccccc23)c1 | x | x | 0.85 | 1 | 14 | 0.99
CCCCC(=O)Nc1ncc(Br)s1 | 23 | 0.8 | 0.93 | -4 | 7 | 1
O=C(NCc1ccccc1)C1=C[C@@H](c2ccc(C(F)(F)F)cc2)C[C@@H](OCCCCO)O1 | x | x | 0.92 | 9 | 8 | 0.91
Fc1ccc(N2N=C(c3cccs3)CC2c2ccccc2)cc1 (centres undefined) | -34 | 1.3 | 1 | -80 | -1 | 1.8
CCOc1cc(/C=C2/SC(=S)N(Cc3ccccc3)C2=O)ccc1O | x | x | 1.1 | 28 | -10 | 0.72
Cc1nn(C)cc1/C=N\NC(=O)c1ccc2c(c1)c(C)c(C)n2Cc1ccccc1 | i | 8.3* | 1.2 | -130 | -20 | 2.3*
O=C1c2ccccc2S(=O)(=O)c2cc(N3CCc4ccccc4C3)ccc21 | x | x | 0.92 | 43* | 8 | 0.57
Cc1ccc(C)c(NC(=O)c2cc(-c3cc(C)c(C)cc3O)n[nH]2)c1 | x | x | 1.9 | -30 | -92 | 1.3
COc1c(-c2ccc(O)cc2)oc2cc(O)cc(O)c2c1=O | x | x | 0.71 | 13 | 28 | 0.87
CNC(=O)Nc1cccc(C(F)(F)F)c1 | 6 | 0.9 | 0.94 | 9 | 6 | 0.91
COc1cc2nc(CN3CCN(S(=O)(=O)c4ccc(Br)cc4)CC3)[nH]c(=O)c2cc1OC | x | x | 1.1 | 10 | -10 | 0.91
Cc1ccc(C(NC(=O)NC(C)c2ccccc2)C(Cl)(Cl)Cl)cc1F (centres undefined) | 26 | 0.7 | 0.87 | i | 13 | 14*
O=C(Nc1ccccc1)Nc1cccc2ccccc12 | x | x | 1 | -189 | -2 | 2.9*
COc1ccc(NC(=O)Nc2ccc3c(c2)C(=O)N([C@@H](C)CO)C[C@@H](C)[C@@H](CN(C)S(=O)(=O)c2cccs2)O3)cc1 | x | x | 0.98 | -214 | 2 | 3.1*
N#C/C(=C/c1ccc(-c2ccc(S(N)(=O)=O)cc2)o1)c1nc2ccccc2s1 | -4 | 1 | 0.91 | 57* | 9 | 0.43
O=C(O)c1ccccc1C(=O)NCCCn1ccnc1 | x | x | 1.4 | -13 | -42 | 1.1
CCn1c(C(O)c2ccc3c(c2)OCO3)nc2ccccc21 (centres undefined) | -154 | 2.5* | 0.91 | -2 | 9 | 1
